High-throughput results from PubChem.
Rows were chosen to be rich in hits. Some 1.9% of all compounds tested hit in one or more screens of this group.
NPY-Y2 PAM-ag = potentiates or activates human NPY-Y2 receptor. P49146. activation, % at 3.6 µM. cells expressing NPY-Y2, potentiator/agonist read-out. 220,000 tested, 0.45% active; in the data active = activation above about 27%;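 note: cells stimulated with NPY near EC25 plus isoproterenol at EC100; 0% = vehicle plus submaximal agonist and 100% = vehicle plus saturating agonist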
Target sequence (P49146 whole entry, looked up): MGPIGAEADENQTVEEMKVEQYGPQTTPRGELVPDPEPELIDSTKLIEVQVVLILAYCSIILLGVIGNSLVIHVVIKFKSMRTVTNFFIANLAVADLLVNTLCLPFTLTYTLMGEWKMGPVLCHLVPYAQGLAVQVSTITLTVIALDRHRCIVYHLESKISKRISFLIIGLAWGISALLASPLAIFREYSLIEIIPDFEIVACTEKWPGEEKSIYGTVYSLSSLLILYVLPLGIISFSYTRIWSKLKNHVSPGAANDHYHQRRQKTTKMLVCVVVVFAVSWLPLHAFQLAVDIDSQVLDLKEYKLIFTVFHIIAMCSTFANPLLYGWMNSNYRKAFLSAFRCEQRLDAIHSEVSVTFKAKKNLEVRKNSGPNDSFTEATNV
NPY Y2 blocker = NPY-Y2 (human) receptor antagonism; NPY-Y2 expressing cells, antagonist mode; inhibition, % at 2.7 µM; 140,000 tested, 0.99% active; AID 793;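 note: 0% = vehicle with agonist challenge and 100% = reference antagonist with challenge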
NPY1 pot ag = human NPY-Y1 potentiation or agonism, primary screen. P25929. NPY-Y1 expressing cells, potentiator/agonist activation. activation, % at 3.6 µM. 220,000 tested, 0.37% active. AID 1304; in the data active = activation above about 33%, passing the limit was not always enough;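 note: cells stimulated with NPY at EC10 then isoproterenol at EC100; 0% = low agonist plus stimulus and 100% = saturating agonist plus stimulus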
Target sequence (P25929 whole entry, looked up): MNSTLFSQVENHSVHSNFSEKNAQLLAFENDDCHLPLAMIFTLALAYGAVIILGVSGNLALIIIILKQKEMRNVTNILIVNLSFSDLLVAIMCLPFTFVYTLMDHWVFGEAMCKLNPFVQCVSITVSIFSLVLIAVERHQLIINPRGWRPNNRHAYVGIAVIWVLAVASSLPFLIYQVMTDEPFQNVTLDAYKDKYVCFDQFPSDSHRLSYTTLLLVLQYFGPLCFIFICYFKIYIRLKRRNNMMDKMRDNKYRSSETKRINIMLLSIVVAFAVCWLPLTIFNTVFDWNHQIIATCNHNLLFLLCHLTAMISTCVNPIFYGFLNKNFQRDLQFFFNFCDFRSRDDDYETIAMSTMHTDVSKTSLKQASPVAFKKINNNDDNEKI
NPY-Y1 antag = antagonists of human neuropeptide Y receptor Y1 | P25929 | HEK293-CNG Y1 cells, membrane potential fluorescence; NPY at EC95, then isoproterenol | inhibition, % at 3.6 µM | 200,000 tested, 1% active | AID 1040;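 active = inhibition above the campaign mean inhibition of all tested compounds plus 3 SD, cut at about 20% in these data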;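 note: 0% = DMSO wells given NPY plus isoproterenol and 100% = isoproterenol alone without NPY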
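Material: HEK293 cells co-expressing NPY Y1 receptor and cyclic-nucleotide gated channel. Timing: compound incubation 1 h at room temperature, readout 45 min post-stimulation. Signal: fluorescence, membrane potential probe.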
NPY1 antag ctr = counter-screen for NPY-Y2 antagonists: human NPY-Y1 antagonism. shares compounds with NPY Y2 blocker. cell-based NPY-Y1 antagonism counterscreen. inhibition, % at 3.6 µM. 710 tested, 19% active. AID 1256; in the data active = inhibition above about 20%;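 note: cells challenged with NPY then isoproterenol with cAMP sensed through a CNG channel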
NPY2 antag conf = human NPY-Y2 antagonism, confirmation; shares compounds with NPY Y2 blocker; HEK293 NPY-Y2 CNG channel, membrane potential fluorescence; inhibition, % at 2.8 µM; 710 tested, 32% active;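 active = mean inhibition of triplicate wells above the hit cutoff set in the primary screen, cut at about 17% in these data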;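 note: 0% = DMSO with NPY challenge and 100% = BIIE0246 high control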
NPY-Y1 ant conf = confirmation of human neuropeptide Y receptor Y1 antagonists. inhibition, % at 3.6 µM. HEK293-CNG NPY-Y1, membrane potential fluorescence, cAMP; NPY challenge against isoproterenol-raised cAMP. shares compounds with NPY-Y1 antag. 1,200 tested, 21% active; in the data active = inhibition above about 20%;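 note: 0% = vehicle with agonist plus stimulus and 100% = stimulus alone without agonist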
NPY-Y2 antag ct = counter-screen for NPY-Y1 antagonists: human NPY-Y2 antagonism; AID 1255; 1,200 tested, 28% active; inhibition, % at 3.6 µM; shares compounds with NPY-Y1 antag; HEK293 NPY-Y2 CNG membrane potential fluorescence; cells given NPY, then isoproterenol;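 note: 0% = DMSO with agonist challenge and 100% = reference antagonist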
* = called active by the depositor; . = no result given; + = active, no number. Cut-off read from the data, not from the text of the source, unless noted: active = inhibition above about 17%; inactive = the rest.

SMILES | NPY-Y2 PAM-ag | NPY Y2 blocker | NPY1 pot ag | NPY-Y1 antag | others
CN1C(=O)CN=C(c2ccccc2)c2cc([N+](=O)[O-])ccc21 | -14.9 | . | -0.6 | 5.1
CN1/C(=C\C=C\C2=[N+](C)c3ccc4ccccc4c3C2(C)C)C(C)(C)c2ccccc21 | -329.3 | + | -558.2 | +
O=c1[nH]c(O)c(N=Nc2cc([N+](=O)[O-])ccc2O)c(=O)[nH]1 | -28.6 | . | 0.7 | 1.3
CN1C[C@H](CNC(=O)OCc2ccccc2)C[C@@H]2c3cccc4c3c(cn4C)C[C@H]21 | -5.2 | 18.1* | -32.4 | 14.9 | NPY1 antag ctr=7.3;NPY2 antag conf=14.3
Cn1c(O)c(C(=O)c2ccccc2)c(=O)n(C)c1=O | -10.4 | -0.3 | 3.8 | -0.8
COc1ccc(Cc2nccc3cc(OC)c(OC)cc23)cc1OC | -20.0 | 20.1* | -53.9 | 22.2*
CC(C)CN1CCN(Cc2ccc(F)cc2Cl)CC1CCO (stereo not given) | -1.7 | . | 29.6 | .
C1CC2NCCC3NCCC(N1)N32 (stereo not given) | 3.1 | . | -8.4 | .
COC(=O)C1C=C2c3cccc4[nH]cc(c34)CC2N(C)C1 (stereo not given) | -35.0 | . | 3.3 | .
CCn1ncc(/C=C2/CC3C4CC=C5CC(O)CCC5(C)C4CCC3(C)C2=O)c1C (stereo not given) | 7.6 | 1.1 | -16.9 | -1.3
N#Cc1ccccc1Cn1cc(C(=O)c2cccs2)c2ccccc21 | 9.1 | 7.0 | -29.9 | 5.5
CCC(=NCCC(c1ccccc1)c1ccccc1)c1c(O)n(C)c(=O)n(C)c1=O | 16.1 | 24.4* | 8.5 | -1.2 | NPY1 antag ctr=16.1;NPY2 antag conf=27.5*
Cc1cccc(OP(=O)(NCc2ccccc2)Oc2cccc(C)c2)c1 | -9.0 | 19.1* | -20.9 | 7.2 | NPY1 antag ctr=17.6;NPY2 antag conf=6.2
Cc1nn(C)c(C)c1/C=C1/CC2C3CC=C4CC(O)CCC4(C)C3CCC2(C)C1=O (stereo not given) | -20.4 | 46.6* | -44.8 | 26.4*
COc1ccccc1CCNC1CCC(C(C)(C)C)CC1 (stereo not given) | 10.9 | 30.4* | -56.3 | 29.0*
COC(=O)[C@@H]1C[C@@]1(C)[C@@H](NP(=O)(c1ccccc1)c1ccccc1)c1ccccc1 | -0.2 | 16.6 | -14.0 | 30.5* | NPY-Y1 ant conf=18.3;NPY-Y2 antag ct=9.6
CC1CN(c2ccc([N+](=O)[O-])c(N3CCCCC3)c2)CCN1 (stereo not given) | -16.6 | . | 3.1 | .
O=C(CNC(=O)c1cccc(Cl)c1)Nc1ccc(Br)cc1C(=O)c1ccccc1 | -2.7 | 22.5* | -37.7 | 18.4 | NPY1 antag ctr=12.2;NPY2 antag conf=12.7
CN1CCc2nc(SCc3cccc(Br)c3)c(C#N)cc2C1 | 5.0 | . | -8.4 | .
COc1ccccc1CCNC1CCCC(C)C1 (stereo not given) | 18.1 | 1.6 | 16.2 | 5.0
CCc1nc(N2CCNCC2)c(C#N)c2c1CSC(C)(C)C2 | 89.3* | 3.2 | 92.2* | -11.6
CNCC(O)c1cccc(OC(=O)c2ccccc2C)c1 (stereo not given) | 6.5 | 9.5 | -30.1 | 22.4* | NPY-Y1 ant conf=3.3;NPY-Y2 antag ct=5.8
CCNC(=S)N1CCn2cccc2C1c1cccnc1 (stereo not given) | 11.6 | . | 12.1 | -2.1
CCCCCSc1cc(OC)c(CCN)cc1OC | 26.8 | 3.3 | 53.0* | -4.4
C=C1[C@@H](C)[C@H]2[C@H](Cc3ccccc3)NC(=O)[C@]23OC(=O)/C=C/[C@H](O)CCC[C@@H](C)C/C=C/[C@H]3[C@@H]1O | 29.6 | . | 19.2 | 20.6*
SMILES | NPY-Y2 PAM-ag | NPY Y2 blocker | NPY1 pot ag | NPY-Y1 antag | others
O=C(N=Nc1c(O)[nH]c(=O)[nH]c1=O)C1COc2cc3ccccc3cc2O1 (stereo not given) | -12.5 | . | -12.8 | 25.3* | NPY-Y1 ant conf=8.7;NPY-Y2 antag ct=7.5
COc1ccc(C(=O)O/N=C(/C(N)=O)P(=O)(OC(C)C)OC(C)C)cc1 | -8.6 | . | 16.2 | .
CSc1ccc(CN2CCN(C(=O)COc3cccc(C)c3)CC2)cc1 | -16.5 | . | -12.7 | -1.7
Clc1ccc(COC(Cn2ccnc2)c2ccc(Cl)cc2Cl)cc1 (stereo not given) | -0.1 | 21.7* | -46.9 | 15.0 | NPY1 antag ctr=19.2;NPY2 antag conf=18.1*
O=C(Nc1ccc(F)cc1)c1c(O)c2c(n(Cc3ccccc3)c1=O)CCCC2 | 2.5 | 2.1 | -1.3 | -3.5
COP(=O)(CC(=O)O)c1ccccc1 (stereo not given) | 6.4 | -0.2 | 25.9 | 1.6
CCCCCP(=O)(O)c1ccccc1 | -0.5 | -3.3 | -20.6 | -1.1
Cc1nn(Cc2ccccc2)c(Cl)c1C(=O)NC1CCCc2ccccc21 (stereo not given) | -1.9 | 8.7 | -22.9 | 7.2
O=C(c1ccco1)c1cn(Cc2ccc(Cl)cc2)c2ccccc12 | -25.9 | 17.0 | -64.5 | 32.7* | NPY-Y1 ant conf=20.4*;NPY-Y2 antag ct=15.5
CCN(CC)C(=O)N[C@H]1C[C@@H]2c3cccc4[nH]cc(c34)C[C@H]2N(C)C1 | 72.3* | 0.0 | 83.6* | -11.3
CC(=NCCCn1ccnc1)c1c(O)n(C2CCCCC2)c(=O)[nH]c1=O | 1.0 | . | 18.4 | .
O=C1C(=O)c2ccccc2-c2ccccc21 | -65.2 | 40.0* | -95.5 | 38.7*
O=C(Nc1cccnc1)c1c(O)c2c(n(Cc3ccccc3)c1=O)CCCC2 | 12.2 | 18.8* | 5.4 | 3.6 | NPY1 antag ctr=1.0;NPY2 antag conf=4.0
Cc1onc(-c2c(Cl)cccc2Cl)c1C(=O)Nc1ccc2c(C(F)(F)F)cc(=O)oc2c1 | -13.8 | . | -4.9 | .
O=P(NC(c1ccccc1)c1ccccc1)(Oc1ccccc1)Oc1ccccc1 | -17.9 | 37.6* | -14.7 | 21.2*
CCNC(=O)[C@H]1O[C@@H](n2cnc3c(N)ncnc32)[C@H](O)[C@@H]1O | -53.0 | . | -21.3 | 145.1* | NPY-Y1 ant conf=118.3*;NPY-Y2 antag ct=104.9*
O=P(Nc1cccnc1)(Oc1ccccc1Cl)Oc1ccccc1Cl | -11.0 | -1.7 | 9.7 | -1.3
COc1ccc(C2NCc3ccc4c(c3-n3cccc32)OCO4)cc1O (stereo not given) | -26.8 | 18.7* | -34.5 | 17.9 | NPY1 antag ctr=20.9*;NPY2 antag conf=37.1*
O=C1C(=O)c2cccc3cccc1c23 | 15.5 | 3.1 | -15.2 | 0.8
CCCC/C(C)=C/[C@@H](NP(=O)(c1ccccc1)c1ccccc1)c1ccccc1 | -8.1 | 27.0* | -31.1 | 14.2 | NPY1 antag ctr=22.7*;NPY2 antag conf=20.2*
NC(=O)c1ccc(N=Nc2c(O)[nH]c(=O)[nH]c2=O)cc1 | 8.0 | -1.0 | -21.3 | -3.5
O=C(c1cccs1)c1cn(Cc2ccccc2Cl)c2ccccc12 | -11.3 | 19.5* | -31.4 | 15.6 | NPY1 antag ctr=21.1*;NPY2 antag conf=16.1
CC(=NCc1ccco1)c1c(O)n(-c2ccc(C)cc2)c(=O)[nH]c1=O | 0.4 | . | 16.3 | .
